Measured values taken from ChEMBL document CHEMBL1136836, “Aryloxy cyclohexyl imidazoles: a novel class of antileishmanial agents” (Bioorg Med Chem Lett, 2009).
Converted amounts (≈) assume the structure as drawn.

Tests used:
[1] = (§1) Selectivity index, ratio of CC50 for mouse J774A1 cells to IC50 for Leishmania donovani intracellular amastigotes infected in mouse J774A1 cells; format: functional, J774.A1
Procedure, shortened: (§2)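 SI is based on CC50 in J-774-A-1 macrophages and IC50 in the antileishmanial assay.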

[2] = Cytotoxicity against mouse J774A1 cells after 48 hrs by Geimsa staining method; format: cell-based, J774.A1
Procedure, shortened: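 Mouse macrophage line J-774-A-1 used for the cytotoxicity read-out. CC50 is the concentration giving 50% inhibition of cell viability.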

Leishmania donovani [3] = experiment: Antileishmanial activity against Leishmania donovani intracellular amastigotes infected in mouse J774A1 cells after 48 hrs by luciferase activity-based drug susceptibility assay; format: functional, organism-based; conditions: for Activity: J774.A1; for IC50: J774.A1, 48 h
Procedure, shortened: (§3)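 Intracellular amastigotes of transgenic L. donovani in mouse J-774-A-1 macrophages, exposed to a range of concentrations up to a maximum of 10 µg/ml. Sodium stibogluconate and pentamidine served as reference drugs. IC50 calculated by Probit analysis.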

Leishmania donovani [4] = experiment: Antileishmanial activity against Leishmania donovani extracellular promastigotes after 72 hrs by luciferase activity-based drug susceptibility assay; format: functional, organism-based
Procedure, shortened: (§4)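 Transgenic L. donovani promastigotes tested at various concentrations up to a maximum of 10 µg/ml, with sodium stibogluconate and pentamidine as reference drugs. IC50 derived by Probit analysis.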

Leishmania donovani [5] = experiment: Antileishmanial activity against Leishmania donovani intracellular amastigotes infected in mouse J774A1 cells at 10 ug/ml after 48 hrs by luciferase activity-based drug susceptibility assay; format: functional; conditions: for inhibition at 10 µg/mL: J774.A1, 48 h; procedure, shortened: as §3
Leishmania donovani [6] = experiment: Antileishmanial activity against Leishmania donovani extracellular promastigotes at 10 ug/ml after 72 hrs by luciferase activity-based drug susceptibility assay; format: functional; procedure, shortened: as §4
Leishmania donovani [7] = experiment: Antileishmanial activity against Leishmania donovani infected in hamster assessed as inhibition of parasite growth at 50 mg/kg, ip for 10 days; format: functional; conditions: 240 h, route intraperitoneal
Procedure, shortened: (§5)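 L. donovani-infected hamster model. Dosing was intraperitoneal, 10 doses: test compounds at 50 mg/kg, sodium stibogluconate at 20 mg/kg, pentamidine at 40 mg/kg. Read-out is percent inhibition of parasites.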

Leishmania donovani [8] = experiment: Antileishmanial activity against Leishmania donovani infected in hamster assessed as inhibition of parasite growth at 20 mg/kg, ip for 10 days; format: functional, organism-based; design: dose 20 mg/kg; procedure, shortened: as §5
J774.A1 = experiment: as §1; format: functional; procedure, shortened: as §2
Leishmania donovani [9] = experiment: Antileishmanial activity against Leishmania donovani infected in hamster assessed as inhibition of parasite growth at 40 mg/kg, ip for 10 days; format: functional; conditions: 240 h, route intraperitoneal; procedure, shortened: as §5

Compound | IC50 (Leishmania donovani [3]) [µg/mL] | IC50 (Leishmania donovani [4]) [µg/mL] | Ratio CC50/IC50 [1] | CC50 at 48 h [2] [µg/mL] | Activity (Leishmania donovani [3]) | Activity (Leishmania donovani [4]) | inhibition at 10 µg/mL (Leishmania donovani [5]) [%] | inhibition at 10 µg/mL (Leishmania donovani [6]) [%] | inhibition in vivo at 50 mg/kg (Leishmania donovani [7]) [%] | inhibition (Leishmania donovani [8]) [%] | Ratio CC50/IC50 (J774.A1) | inhibition (Leishmania donovani [5]; J774.A1) [%] | inhibition (Leishmania donovani [6]) [%] | inhibition in vivo at 40 mg/kg (Leishmania donovani [9]) [%]
O=[N+]([O-])c1ccc(OC2C(n3ccnc3)CCCC2n2ccnc2)cc1 (stereo not drawn) | 8.76 (≈ 24.8 µM) | 4.67 (≈ 13.2 µM) | >11.4 | > 100 | Dose-dependent effect | Dose-dependent effect | 100 | 100 | – | – | – | – | – | –
OC1C(Cn2ccnc2)CCCC1Cn1ccnc1 (stereo not drawn) | 10.8 (≈ 41.4 µM) | 9.4 (≈ 36.1 µM) | >9.28 | > 100 | Dose-dependent effect | Dose-dependent effect | 100 | 100 | – | – | – | – | – | –
O=[N+]([O-])c1ccc(OC2C(n3ccnc3)CCCC2n2ccnc2)c(F)c1 (stereo not drawn) | 3.02 (≈ 8.13 µM) | 6.13 (≈ 16.5 µM) | 30 | 90.6 (≈ 244 µM) | Dose-dependent effect | Dose-dependent effect | 100 | 100 | 56.7 | – | – | – | – | –
D-gluconic acid 2,4:2',4'-O-[oxybis(oxidostibylidyne)]bis-trisodium salt nonahydrate | – | – | – | – | Dose-dependent effect | Dose-dependent effect | – | – | – | 84.1 | 6.38 | 100 | 100 | –
O=[N+]([O-])c1ccc(OC2C(Cn3ccnc3)CCCC2Cn2ccnc2)c(F)c1 (stereo not drawn) | 1.17 (≈ 2.93 µM) | 3.57 (≈ 8.94 µM) | 33.64 | 39.4 (≈ 98.6 µM) | Dose-dependent effect | Dose-dependent effect | 100 | 100 | 77.9 | – | – | – | – | –
O=[N+]([O-])c1ccccc1OC1C(Cn2ccnc2)CCCC1Cn1ccnc1 (stereo not drawn) | 2.44 (≈ 6.39 µM) | 9.57 (≈ 25.1 µM) | 28.47 | 69.4 (≈ 182 µM) | Dose-dependent effect | Dose-dependent effect | 100 | 100 | – | – | – | – | – | –
N=C(N)c1ccc(OCCCCCOc2ccc(C(=N)N)cc2)cc1 [PENTAMIDINE] | 12.1 (≈ 35.6 µM) | 0.643 (≈ 1.89 µM) | 2.58 | 31.3 (≈ 92 µM) | Dose-dependent effect | Dose-dependent effect | 100 | 100 | – | – | – | – | – | 92

More lines, main results first:

IC50 (Leishmania donovani [3]) [µg/mL] | IC50 (Leishmania donovani [4]) [µg/mL] | Compound | Ratio CC50/IC50 [1] | CC50 at 48 h [2] [µg/mL] | Activity (Leishmania donovani [3]) | Activity (Leishmania donovani [4]) | inhibition at 10 µg/mL (Leishmania donovani [5]) [%] | inhibition at 10 µg/mL (Leishmania donovani [6]) [%] | inhibition in vivo at 50 mg/kg (Leishmania donovani [7]) [%] | inhibition (Leishmania donovani [8]) [%] | Ratio CC50/IC50 (J774.A1) | inhibition (Leishmania donovani [5]; J774.A1) [%] | inhibition (Leishmania donovani [6]) [%] | inhibition in vivo at 40 mg/kg (Leishmania donovani [9]) [%]
0.71 (≈ 2.22 µM) | 1.08 (≈ 3.38 µM) | O=[N+]([O-])c1ccc(O[C@H]2CCCC[C@@H]2Cn2ccnc2)c(F)c1 | >140.84 | > 100 | Dose-dependent effect | Dose-dependent effect | 100 | 100 | 55.4 | – | – | – | – | –
1.97 (≈ 5.16 µM) | 5.52 (≈ 14.5 µM) | O=[N+]([O-])c1ccc(OC2C(Cn3ccnc3)CCCC2Cn2ccnc2)cc1 (stereo not drawn) | 37.51 | 73.9 (≈ 194 µM) | Dose-dependent effect | Dose-dependent effect | 100 | 100 | 52 | – | – | – | – | –
3 (≈ 7.97 µM) | 2.06 (≈ 5.47 µM) | FC(F)(F)c1ccc(OC2C(n3ccnc3)CCCC2n2ccnc2)cc1 (stereo not drawn) | 32.143 | 96.4 (≈ 256 µM) | Dose-dependent effect | Dose-dependent effect | 100 | 100 | 36.8 | – | – | – | – | –
1.13 (≈ 2.79 µM) | 3.28 (≈ 8.12 µM) | FC(F)(F)c1ccc(OC2C(Cn3ccnc3)CCCC2Cn2ccnc2)cc1 (stereo not drawn) | 83.6 | 94.5 (≈ 234 µM) | Dose-dependent effect | Dose-dependent effect | 100 | 100 | 51 | – | – | – | – | –
2.13 (≈ 5.77 µM) | 2.37 (≈ 6.42 µM) | O=[N+]([O-])c1ccc(O[C@H]2CCCC[C@@H]2Cn2ccnc2)c(C(F)(F)F)c1 | 6.49 | 13.8 (≈ 37.5 µM) | Dose-dependent effect | Dose-dependent effect | 100 | 100 | – | – | – | – | – | –
6.72 (≈ 22.3 µM) | 4.23 (≈ 14 µM) | O=[N+]([O-])c1ccccc1O[C@H]1CCCC[C@@H]1Cn1ccnc1 | 9.39 | 63.1 (≈ 209 µM) | Dose-dependent effect | Dose-dependent effect | 100 | 100 | – | – | – | – | – | –
0.588 (≈ 1.31 µM) | 6.72 (≈ 15 µM) | O=[N+]([O-])c1ccc(OC2C(Cn3ccnc3)CCCC2Cn2ccnc2)c(C(F)(F)F)c1 (stereo not drawn) | 24.557 | 14.4 (≈ 32.1 µM) | Dose-dependent effect | Dose-dependent effect | 100 | 100 | – | – | – | – | – | –
3.83 (≈ 11.8 µM) | 0.81 (≈ 2.5 µM) | FC(F)(F)c1ccc(O[C@H]2CCCC[C@@H]2Cn2ccnc2)cc1 | 9.292 | 35.6 (≈ 110 µM) | Dose-dependent effect | Dose-dependent effect | 100 | 100 | – | – | – | – | – | –
4.57 (≈ 15.2 µM) | 0.82 (≈ 2.72 µM) | O=[N+]([O-])c1ccc(O[C@H]2CCCC[C@@H]2Cn2ccnc2)cc1 | 9.757 | 44.6 (≈ 148 µM) | Dose-dependent effect | Dose-dependent effect | 100 | 100 | – | – | – | – | – | –
